Data from PubChem BioAssay.
Calls of active or inactive are those of the source.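 The calls were made as follows, unless noted: active = viability at or under a set limit in both replicates, limit being median viability minus 3 SD (cut at about 48% in these data, passing the limit was not always enough); inconclusive = at or under the limit in just one replicate; inactive = at or above the limit in both replicates.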

How the values were obtained:
[1] = SK-BR-3 cell growth inhibitors, pilot screen, 24 h, human (AID 572;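 active = viability at or below 10% of carrier control in both of two separate runs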;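 also: compound exposure lasted between 18 and 24 h rather than exactly 24 h; 100% = carrier-treated control wells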); details: SK-BR-3 viability, CellTiter-Glo luminescence, at 10 µM, stronger effect = lower value
[2] = HUVEC growth inhibition – cell-based, human, primary screen (AID 575;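 active = viability at or below 30% in both replicate assays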;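 also: 100% = median of untreated cell wells with 0.1% DMSO on each plate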); details: HUVEC proliferation, CellTiter-Glo luminescence, 72 h; at 10 µM; stronger effect = lower value
Summary of the method: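 Material: primary human umbilical vein endothelial cells / Schedule: 72 h exposure, 37 °C, 5% CO2, 30 min RT equilibration / Signal: ATP-based CellTiter-Glo luminescent read / Read-out basis: percent of median DMSO-control luminescence / Control set: 32 DMSO-only cell-control wells (high), 32 MePR drug-control wells (low) per plate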

[3] = growth inhibitors of H69AR lung tumor, primary screen, human, duplicate replicates (AID 580); details: H69AR lung tumor cells viability, ATP luminescence, 72 h; at 10 µM; stronger effect = lower value;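 also: 100% = mean luminescence of untreated wells and 0% = no signal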
[4] = reversal of MRP1-mediated doxorubicin resistance, pilot screen, H69AR cells, doxorubicin co-treatment (AID 601;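 active = viability loss from added drug above about 55%, and viability with drug at most 40%, in both replicates, limit read from the data, passing the limit was not always enough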); details: CellTiter-Glo, 72 h, at 10 µM; for differential viability (reversal): stronger effect = higher value
[5] = 384-well plate pilot, post-Golgi transport modulator project, inhibition of yeast transport mutant growth (AID 636; in the data active = inhibition above about 31%); details: absorbance 615 nm, about 18 h, stronger effect = higher value
[6] = growth suppression of yeast trafficking mutant, preliminary HTS, modulators of trafficking downstream of Golgi apparatus project, 1536-format plate, OD 615 nm (AID 637; in the data active = inhibition above about 30%); details: yeast transport mutant growth, absorbance 615 nm, 18 h; stronger effect = higher value
[7] = H69AR cells + 2 uM doxorubicin, measured here: viability with 2 uM doxorubicin, stronger effect = lower value
[8] = H69AR cells, compound alone cytotoxicity

Row | SMILES | viability [1] | viability [2] | viability [3] | differential viability (reversal) ([4]; H69AR cells + 2 uM doxorubicin) | viability [4, 7] [%] | viability [4, 8] [%] | inhibition [5] | inhibition [6]
1 | Cc1ccccc1-n1nc(C)c2cc(C(=O)NCc3cccnc3)sc21 | 126% (inactive) | 74.1% (inactive) | 70.3% (inactive) | 10.8% (inactive) | 59.4 | 70.3 | -1.95% (inactive) | 9.51% (inactive)
2 | COc1ccc(-c2nnn(CC(=O)c3ccc4c(c3)OCCO4)n2)cc1OC | 92% (inactive) | 73.8% (inactive) | 81.5% (inactive) | 7.78% (inactive) | 73.7 | 81.5 | -7.26% (inactive) | 0% (inactive)
3 | COC(=O)c1cccc(S(=O)(=O)N2CCC(C)CC2)c1 | 100% (inactive) | 105% (inactive) | 93.8% (inactive) | -4.31% (inactive) | 98.1 | 93.8 | 0.52% (inactive) | -3.44% (inactive)
4 | Cc1ccccc1NC(=O)CN1CCC(NC(=O)Nc2ccccc2)CC1 | 108% (inactive) | 104% (inactive) | 84.8% (inactive) | -4.37% (inactive) | 89.1 | 84.8 | -7.7% (inactive) | -3.64% (inactive)
5 | O=C(CSc1ncn[nH]1)NC1CC2CCC1C2 (stereo not drawn) | 94% (inactive) | 103% (inactive) | 98% (inactive) | -22.4% (inactive) | 120 | 98 | -5.34% (inactive) | -1.82% (inactive)
6 | COc1ccccc1-c1nnc(NC(=O)c2ccc(S(=O)(=O)N(C)Cc3ccccc3)cc2)o1 | 85% (inactive) | 23.9% (active) | 19.2% (active) | -25.1% (inactive) | 44.3 | 19.2 | 1.3% (inactive) | 6.56% (inactive)
7 | O=C(Nc1cccnc1)Nc1ccc(F)c(Cl)c1 | 82% (inactive) | 86.6% (inactive) | 105% (inactive) | 4.77% (inactive) | 100 | 105 | -2.19% (inactive) | 12% (inactive)
8 | CC(C)OC(=O)c1cccc(C(=O)O)n1 | 110% (inactive) | 91% (inactive) | 96% (inactive) | 1.99% (inactive) | 94.1 | 96 | -1.69% (inactive) | -5.57% (inactive)
9 | CCCC1CCC(C(=O)Nn2cnc3ccccc3c2=O)CC1 (stereo not drawn) | 101% (inactive) | 108% (inactive) | 91.7% (inactive) | 9.62% (inactive) | 82 | 91.7 | 1.17% (inactive) | 7.05% (inactive)
10 | CC(=O)SCCC(=O)Nc1ccccc1 | 88% (inactive) | 87.2% (inactive) | 92.5% (inactive) | 5.22% (inactive) | 87.3 | 92.5 | -7.12% (inactive) | 0.81% (inactive)
11 | COc1ccc(S(=O)(=O)Nc2ccccc2OC)cc1C | 107% (inactive) | 93.8% (inactive) | 83.1% (inactive) | -7.08% (inactive) | 90.2 | 83.1 | 0% (inactive) | 0.82% (inactive)
12 | FC(F)(F)c1ccc(Sc2nnc(-c3cccs3)n2CC2CCCO2)nc1 (stereo not drawn) | 68% (inactive) | 104% (inactive) | 94.5% (inactive) | 6.06% (inactive) | 88.4 | 94.5 | -8.22% (inactive) | 2% (inactive)
13 | CCC(c1nnc(SCC(=O)Nc2ccc(C(=O)Nc3ccccc3OC)cc2)o1)N(C)C (stereo not drawn) | 65% (inactive) | 96.7% (inactive) | 107% (inactive) | 7.67% (inactive) | 99 | 107 | -6.3% (inactive) | -2.18% (inactive)
14 | CCCn1nnc(NCc2ccc(OCc3cccs3)c(OC)c2)n1 | 88% (inactive) | 106% (inactive) | 96.5% (inactive) | 1.02% (inactive) | 95.5 | 96.5 | -6.44% (inactive) | 2.36% (inactive)
15 | CC(C)(C)NC(=O)C(Cc1ccccc1)NS(=O)(=O)c1cccc2nsnc12 (stereo not drawn) | 87% (inactive) | 105% (inactive) | 87.8% (inactive) | -7.5% (inactive) | 95.3 | 87.8 | -9.86% (inactive) | -1.09% (inactive)
16 | CCOCC(=O)Nc1c(C(=O)Nc2ccc(OC)cc2OC)oc2ccccc12 | 65.5% (inactive) | 50.9% (inactive) | 48% (active) | -0.305% (inactive) | 48.3 | 48 | -6.62% (inactive) | -3.77% (inactive)
17 | S=c1[nH]nc(Cc2ccccc2)n1Cc1ccco1 | 78% (inactive) | 108% (inactive) | 96.3% (inactive) | -2.76% (inactive) | 99.1 | 96.3 | -1.64% (inactive) | -6.94% (inactive)
18 | CS(=O)(=O)N(CC(=O)NCCSCc1cccc(Cl)c1)c1ccc2c(c1)OCO2 | 94% (inactive) | 97.9% (inactive) | 93.4% (inactive) | -4.33% (inactive) | 97.8 | 93.4 | -2.21% (inactive) | -2.62% (inactive)

Row | SMILES | viability [1] | viability [2] | viability [3] | differential viability (reversal) ([4]; H69AR cells + 2 uM doxorubicin) | viability [4, 7] [%] | viability [4, 8] [%] | inhibition [5] | inhibition [6]
19 | CC(C)(C)NS(=O)(=O)c1ccc(CCC(=O)O)cc1 | 100% (inactive) | 105% (inactive) | 94.8% (inactive) | -5.2% (inactive) | 100 | 94.8 | -3.42% (inactive) | -1.45% (inactive)
20 | CCCCNC(=O)OCCNC(=O)NC | 98% (inactive) | 95.9% (inactive) | 98.1% (inactive) | 7.46% (inactive) | 90.7 | 98.1 | -4.05% (inactive) | -5.45% (inactive)
21 | CCCCCn1c(CN2CCN(c3cccc(Cl)c3)CC2)nc2c1c(=O)n(C)c(=O)n2C | 97% (inactive) | 69.2% (inactive) | 88% (inactive) | 38.5% (inactive) | 49.5 | 88 | 7.7% (inactive) | 11.6% (inactive)
22 | CC(=O)c1ccccc1OCCn1nnc(-c2ccc(C)cc2)n1 | 108% (inactive) | 83.6% (inactive) | 80.1% (inactive) | 5.44% (inactive) | 74.6 | 80.1 | -8.9% (inactive) | 2.1% (inactive)
23 | CC(C)OC(=O)C1C2C=CC3(CN(Cc4cccs4)C(=O)C13)O2 (stereo not drawn) | 89% (inactive) | 96.7% (inactive) | 90.1% (inactive) | -3.73% (inactive) | 93.8 | 90.1 | -6.44% (inactive) | 2.42% (inactive)
24 | COC(=O)c1sc(N)c(C(=O)OC)c1COC(=O)C1CC(=O)N(Cc2ccco2)C1 (stereo not drawn) | 84% (inactive) | 103% (inactive) | 72.8% (inactive) | -6.05% (inactive) | 78.9 | 72.8 | -4.19% (inactive) | -2.18% (inactive)
25 | CC(Cc1ccc(O)c(O)c1)C(C)Cc1ccc(O)c(O)c1 (stereo not drawn) | 87% (inactive) | 22.3% (active) | 77.4% (inactive) | -1.66% (inactive) | 79.1 | 77.4 | -5.45% (inactive) | -6.33% (inactive)
26 | Nn1c(SCC(=O)Nc2ccc(S(=O)(=O)N3CCCC3)cc2)nnc1C(F)(F)F | 110% (inactive) | 89.7% (inactive) | 90.8% (inactive) | -6.72% (inactive) | 97.6 | 90.8 | 0% (inactive) | 3.11% (inactive)
27 | Cc1cccc(C)c1-n1nnnc1SCSc1nnnn1-c1c(C)cccc1C | 92% (inactive) | 66.8% (inactive) | 72.1% (inactive) | -1.23% (inactive) | 73.3 | 72.1 | -7.81% (inactive) | -0.73% (inactive)
28 | c1n[nH]c(SCCCCSc2ncn[nH]2)n1 | 101% (inactive) | 108% (inactive) | 108% (inactive) | 13.8% (inactive) | 93.9 | 108 | -6.71% (inactive) | 2.91% (inactive)
29 | CCN(CC)S(=O)(=O)c1ccc(NC(=O)c2cccc3c2C(=O)N(CCOC)C3)cc1 | 119% (inactive) | 109% (inactive) | 94.4% (inactive) | 9.21% (inactive) | 85.2 | 94.4 | -9.73% (inactive) | -5.45% (inactive)
30 | CCCC1(C(=O)OC)NC(c2cc(OC)c(OC)c(OC)c2)C2C(=O)N(CC)C(=O)C21 (stereo not drawn) | 67% (inactive) | 98.3% (inactive) | 88.9% (inactive) | -1.5% (inactive) | 90.4 | 88.9 | -4.93% (inactive) | 21.4% (inactive)
31 | CC(N)C12CC3CC(C1)CC(C(C)N)(C3)C2 (stereo not drawn) | 87% (inactive) | 110% (inactive) | 101% (inactive) | 11.4% (inactive) | 89.4 | 101 | -3.6% (inactive) | -4.18% (inactive)
32 | CCCCN1C[C@H](O)[C@@H](O)[C@H](O)[C@H]1CO | 123% (inactive) | 88.9% (inactive) | 96.5% (inactive) | -3.9% (inactive) | 100 | 96.5 | 1.82% (inactive) | 27% (inactive)
33 | Cc1nc2nc(-c3cccnc3)nn2c(C)c1Cl | 109% (inactive) | 87.4% (inactive) | 102% (inactive) | 12.9% (inactive) | 89.2 | 102 | -3.78% (inactive) | -3.27% (inactive)
34 | CCCNS(=O)(=O)c1ccc(OCC(=O)Nc2ccccc2F)cc1 | 96.5% (inactive) | 90.3% (inactive) | 87.3% (inactive) | 8.17% (inactive) | 79.1 | 87.3 | -4.21% (inactive) | -0.81% (inactive)
35 | CC(=O)Nc1ccc(NC(=O)Cn2cnc3c(cnn3C(C)(C)C)c2=O)cc1 | 101% (inactive) | 87.9% (inactive) | 98.9% (inactive) | 13.8% (inactive) | 85.1 | 98.9 | -5.47% (inactive) | 3.27% (inactive)
36 | CCCCC[C@H](O)/C=C/C1=C(CCCCCCC(=O)O)C(=O)CC1 | 109% (inactive) | 75.2% (inactive) | 92.5% (inactive) | -9.49% (inactive) | 102 | 92.5 | -0.26% (inactive) | -1.17% (inactive)
